These results are taken from ChEMBL document CHEMBL1156610, “Synthesis, biological evaluation, and molecular modeling studies of methylene imidazole substituted biaryls as inhibitors of human 17alpha-hydroxylase-17,20-lyase (CYP17)--part II: Core rigidification and influence of substituents at the methylene bridge” (Bioorg Med Chem, 2008).

One may read the IC50 as the midpoint of a concentration-inhibition curve. The term inhibition denotes the drop in the measured response relative to a control, in per cent. As a reminder, the half-life is the time needed for the level to fall by half in the phase considered. A word on the Tmax: it is the time at which the peak concentration occurs. As a reminder, the AUC(0-inf) is the area under the concentration-time curve extrapolated to infinity. In general, Cmax refers to the peak of the concentration-time curve.

Structures are written as SMILES.

For series [1], the target named is T1, Steroid 17-alpha-hydroxylase/17,20 lyase (Homo sapiens, UniProt P05093).
T1 sequence (P05093 whole entry): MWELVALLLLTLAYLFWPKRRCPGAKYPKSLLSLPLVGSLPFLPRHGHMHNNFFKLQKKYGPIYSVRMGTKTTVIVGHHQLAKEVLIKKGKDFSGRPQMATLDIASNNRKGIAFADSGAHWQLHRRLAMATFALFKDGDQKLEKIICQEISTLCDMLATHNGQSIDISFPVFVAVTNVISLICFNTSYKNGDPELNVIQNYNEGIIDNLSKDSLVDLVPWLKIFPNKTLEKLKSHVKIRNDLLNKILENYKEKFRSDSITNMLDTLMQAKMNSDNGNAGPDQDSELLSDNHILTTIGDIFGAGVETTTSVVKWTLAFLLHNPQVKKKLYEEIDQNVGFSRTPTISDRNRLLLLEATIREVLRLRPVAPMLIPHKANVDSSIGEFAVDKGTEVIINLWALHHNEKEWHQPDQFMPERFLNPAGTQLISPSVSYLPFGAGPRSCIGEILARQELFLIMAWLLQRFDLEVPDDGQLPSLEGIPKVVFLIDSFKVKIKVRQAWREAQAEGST
As to the kind of experiment: Inhibition of human CYP17 expressed in Escherichia coli coexpressed with cytochrome P450 reductase. The gist of the method: (§1)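 Enzyme source: 50,000g sediment from homogenized E. coli coexpressing human CYP17 and cytochrome P450 reductase. Substrate progesterone (25 µM as printed), NADPH cofactor.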

Series [2] deals with T1, Steroid 17-alpha-hydroxylase/17,20 lyase. Kind of series: Inhibition of CYP17. The method in brief: as §1
Series [3] concerns the target CYP3A4 (Homo sapiens, UniProt P08684). As to the kind of experiment: Inhibition of hepatic CYP3A4 expressed in insect microsomes at 1 uM. The class given is ADME, Microsome. The method in brief:
(§2)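 Recombinant human enzymes from baculovirus-infected insect cell microsomes, run per supplier protocol. Test concentration 1 µM; values are means of at least three independent tests, standard deviations under 5%.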

The target in series [4] is T2, CYP1A2 (Homo sapiens, UniProt P05177).
T2 sequence (P05177 whole entry): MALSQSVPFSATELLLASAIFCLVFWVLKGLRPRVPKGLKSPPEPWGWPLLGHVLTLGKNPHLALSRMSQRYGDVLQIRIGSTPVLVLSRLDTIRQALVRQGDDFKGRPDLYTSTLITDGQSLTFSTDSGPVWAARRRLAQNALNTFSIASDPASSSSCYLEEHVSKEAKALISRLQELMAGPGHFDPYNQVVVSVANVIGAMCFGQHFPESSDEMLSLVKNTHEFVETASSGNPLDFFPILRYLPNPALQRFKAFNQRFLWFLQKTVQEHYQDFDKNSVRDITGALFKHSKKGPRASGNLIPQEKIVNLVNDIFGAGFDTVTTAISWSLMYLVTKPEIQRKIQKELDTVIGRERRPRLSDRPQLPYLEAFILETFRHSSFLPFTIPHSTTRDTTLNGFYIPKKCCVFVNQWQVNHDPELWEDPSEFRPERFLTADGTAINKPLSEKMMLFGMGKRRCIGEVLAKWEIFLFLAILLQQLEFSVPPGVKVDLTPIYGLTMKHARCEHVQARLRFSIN
Kind of series: Inhibition of hepatic CYP1A2 expressed in insect microsomes at 1 uM. It is filed as ADME, Microsome. The gist of the method:
as §2

Series [5] deals with T3, CYP2B6 (Homo sapiens, UniProt P20813).
T3 sequence (P20813 whole entry): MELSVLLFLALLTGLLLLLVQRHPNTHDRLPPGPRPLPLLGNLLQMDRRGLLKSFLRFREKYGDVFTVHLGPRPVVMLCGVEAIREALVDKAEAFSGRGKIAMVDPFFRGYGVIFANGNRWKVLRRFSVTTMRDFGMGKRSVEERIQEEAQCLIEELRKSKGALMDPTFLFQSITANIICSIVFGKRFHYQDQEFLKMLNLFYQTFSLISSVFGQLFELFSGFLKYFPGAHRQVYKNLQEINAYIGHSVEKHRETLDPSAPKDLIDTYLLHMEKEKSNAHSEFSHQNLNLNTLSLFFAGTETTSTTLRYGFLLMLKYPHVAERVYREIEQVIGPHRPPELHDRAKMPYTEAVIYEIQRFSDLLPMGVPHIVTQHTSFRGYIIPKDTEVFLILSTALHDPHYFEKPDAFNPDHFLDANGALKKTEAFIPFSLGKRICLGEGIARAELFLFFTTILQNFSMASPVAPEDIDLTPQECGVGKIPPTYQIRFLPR
As to the kind of experiment: Inhibition of hepatic CYP2B6 expressed in insect microsomes at 1 uM. It is filed as ADME, Microsome. The gist of the method:
as §2

Series [6] is described as follows: Terminal half life in Wistar rat at 50 mg/kg, po. Details: dose 50 mg/kg, route oral. The settings on record: in vivo. The class given is ADME, organism-based. The method in brief: (§3)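 Male Wistar rats dosed orally at 50 mg/kg, or as acetate at 56 mg/kg (equivalent to 50 mg/kg parent). Plasma drug levels by LC–MS; non-compartmental analysis on mean plasma concentration–time data, values below detection limit set to zero. AUC, Cmax, tmax, terminal t1/2 and intrinsic hepatic clearance derived.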

Series [7] concerns the target CYP2D6 (Homo sapiens, UniProt P10635). Kind of series: Inhibition of hepatic CYP2D6 expressed in insect microsomes at 1 uM. It is filed as ADME, Microsome. The gist of the method: as §2
Series [8] can be described thus: Tmax in Wistar rat at 50 mg/kg, po. Details: dose 50 mg/kg, route oral. The settings on record: in vivo. It is filed as ADME, organism-based. The gist of the method:
as §3

The target of series [9] is T4, CYP11B1 (Homo sapiens, UniProt P15538).
T4 sequence (P15538 whole entry): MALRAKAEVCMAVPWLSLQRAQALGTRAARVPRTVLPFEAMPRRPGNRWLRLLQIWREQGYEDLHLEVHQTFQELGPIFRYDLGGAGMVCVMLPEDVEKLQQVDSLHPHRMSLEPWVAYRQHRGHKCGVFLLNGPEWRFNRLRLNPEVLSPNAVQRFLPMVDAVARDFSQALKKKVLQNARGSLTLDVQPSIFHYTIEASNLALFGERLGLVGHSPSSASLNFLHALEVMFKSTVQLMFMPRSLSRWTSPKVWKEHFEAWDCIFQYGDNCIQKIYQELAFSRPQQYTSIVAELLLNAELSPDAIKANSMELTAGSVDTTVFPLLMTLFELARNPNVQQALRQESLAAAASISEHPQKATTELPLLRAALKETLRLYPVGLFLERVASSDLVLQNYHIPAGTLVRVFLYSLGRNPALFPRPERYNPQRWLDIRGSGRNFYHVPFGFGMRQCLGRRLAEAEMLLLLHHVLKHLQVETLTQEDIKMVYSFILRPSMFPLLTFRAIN
As to the kind of experiment: Inhibition of human CYP11B1 at 0.2 uM using [4-14C]-11-dexycorticosterone as a substrate. Conditions: probe [4-14C]-11-dexycorticosterone. The gist of the method:
(§4)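 V79MZh cells expressing human CYP11B1 or CYP11B2, incubated with [4-14C]-11-deoxycorticosterone as substrate; inhibitors tested at 0.2 µM.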

The target of series [10] is T5, CYP11B2 (Homo sapiens, UniProt P19099).
T5 sequence (P19099 whole entry): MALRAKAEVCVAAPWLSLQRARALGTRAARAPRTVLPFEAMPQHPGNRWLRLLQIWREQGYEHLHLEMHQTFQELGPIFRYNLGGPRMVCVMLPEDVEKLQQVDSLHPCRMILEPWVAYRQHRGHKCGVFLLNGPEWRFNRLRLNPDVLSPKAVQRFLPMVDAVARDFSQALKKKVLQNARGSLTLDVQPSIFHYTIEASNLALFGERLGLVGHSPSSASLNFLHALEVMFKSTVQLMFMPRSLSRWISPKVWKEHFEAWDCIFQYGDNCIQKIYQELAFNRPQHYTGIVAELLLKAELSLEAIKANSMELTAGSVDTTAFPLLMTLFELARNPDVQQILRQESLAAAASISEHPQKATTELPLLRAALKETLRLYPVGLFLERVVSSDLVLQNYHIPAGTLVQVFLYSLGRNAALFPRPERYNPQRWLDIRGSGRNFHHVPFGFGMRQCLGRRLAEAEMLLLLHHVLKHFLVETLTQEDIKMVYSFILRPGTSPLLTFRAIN
As to the kind of experiment: Inhibition of human CYP11B2 at 0.2 uM using [4-14C]-11-dexycorticosterone as a substrate. Conditions: probe [4-14C]-11-dexycorticosterone. The gist of the method:
as §4

The nature of series [11]: AUC (0 to infinity) in Wistar rat at 50 mg/kg, po. Conditions: plasma. Details: time infinity, dose 50 mg/kg, route oral. It is filed as ADME, organism-based. The gist of the method:
as §3

Series [12] relates to Rattus norvegicus. As to the kind of experiment: Reduction in plasma testosterone level in Wistar rat at 50 mg/kg, po after 2 hrs. The class given is functional. Also noted: scale not given: the % may be the effect or the level left.
Series [13] relates to Rattus norvegicus. As to the kind of experiment: Reduction in plasma testosterone level in Wistar rat at 50 mg/kg, po after 1 hr. It is filed as functional. Also noted: scale not given: the % may be the effect or the level left.
Series [14] can be described thus: Cmax in Wistar rat at 50 mg/kg, po. The class given is ADME, organism-based. Also noted: dose 50 mg/kg, route oral. The settings on record: in vivo. The method in brief: as §3
Series [15] deals with Rattus norvegicus. Kind of series: Reduction in plasma testosterone level in Wistar rat at 50 mg/kg, po after 8 hrs. It is filed as functional. Also noted: scale not given: the % may be the effect or the level left.
The test system of series [16] is Rattus norvegicus. As to the kind of experiment: Reduction in plasma testosterone level in Wistar rat at 50 mg/kg, po after 4 hrs. The class given is functional. Details: scale not given: the % may be the effect or the level left.
In series [17] the test system is Rattus norvegicus. As to the kind of experiment: Intrinsic clearance in Wistar rat at 50 mg/kg, po. The class given is ADME, organism-based. Details: dose 50 mg/kg, route oral. Conditions: in vivo. The gist of the method: as §3
The subject of series [18] is Rattus norvegicus. As to the kind of experiment: Reduction in plasma testosterone level in Wistar rat at 50 mg/kg, po after 24 hrs. Also noted: Activity: scale not given: the % may be the effect or the level left. The class given is functional.
Series [19] relates to Rattus norvegicus. As to the kind of experiment: Reduction in plasma testosterone level in Wistar rat at 50 mg/kg, po after 6 hrs. The class given is functional. Details: scale not given: the % may be the effect or the level left.
Series [20] relates to Rattus norvegicus. Kind of series: Intrinsic clearance in Wistar rat at 56 mg/kg, po. Conditions: in vivo. The class given is ADME, organism-based. Also noted: dose 56 mg/kg, route oral. The method in brief: as §3

CYP3A4, sequence (P08684 whole entry): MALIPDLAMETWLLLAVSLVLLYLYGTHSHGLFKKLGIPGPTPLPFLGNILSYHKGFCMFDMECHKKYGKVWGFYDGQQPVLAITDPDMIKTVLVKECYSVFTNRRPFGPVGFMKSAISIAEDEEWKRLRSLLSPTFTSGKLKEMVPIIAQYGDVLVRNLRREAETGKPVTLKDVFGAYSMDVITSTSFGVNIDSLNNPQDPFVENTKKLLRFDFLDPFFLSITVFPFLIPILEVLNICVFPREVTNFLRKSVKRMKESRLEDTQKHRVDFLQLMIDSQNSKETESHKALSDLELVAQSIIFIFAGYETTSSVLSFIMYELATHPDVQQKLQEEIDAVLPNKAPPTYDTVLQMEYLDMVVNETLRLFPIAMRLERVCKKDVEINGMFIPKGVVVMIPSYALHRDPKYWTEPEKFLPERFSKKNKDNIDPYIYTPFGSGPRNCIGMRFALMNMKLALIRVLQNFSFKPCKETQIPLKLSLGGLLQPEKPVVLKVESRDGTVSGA
CYP2D6, sequence (P10635 whole entry): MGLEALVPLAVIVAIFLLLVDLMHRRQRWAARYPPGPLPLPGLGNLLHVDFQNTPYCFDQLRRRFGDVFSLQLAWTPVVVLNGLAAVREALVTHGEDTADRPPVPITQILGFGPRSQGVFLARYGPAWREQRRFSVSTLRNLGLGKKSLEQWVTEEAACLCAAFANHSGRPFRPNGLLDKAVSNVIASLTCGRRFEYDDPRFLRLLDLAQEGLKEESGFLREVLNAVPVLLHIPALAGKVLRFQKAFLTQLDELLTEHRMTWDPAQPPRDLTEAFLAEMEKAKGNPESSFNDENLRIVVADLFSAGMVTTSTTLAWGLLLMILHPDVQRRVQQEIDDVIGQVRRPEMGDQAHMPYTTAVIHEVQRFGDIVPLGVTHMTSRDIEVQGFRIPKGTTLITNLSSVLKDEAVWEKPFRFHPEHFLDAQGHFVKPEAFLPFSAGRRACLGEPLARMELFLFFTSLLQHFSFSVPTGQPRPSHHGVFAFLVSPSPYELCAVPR

With `CC(c1ccc2c(c1)Cc1ccccc1-2)n1ccnc1` (centres undefined), the IC50 was determined as 112 nM in series [1] and 4 nM in [2]. Also, the inhibition at 1 µM was 89% in series [3] and 98% in [4].
For `CCC(c1ccc(-c2ccc(F)cc2)cc1)n1ccnc1` (centres undefined), the inhibition at 1 µM in [5] is 46%; in series [7], 54%; in series [3] it was 88%; in series [4], 97%. The same compound gave a half-life in [6] of 10 h. Besides, the Tmax in series [8] is 6 h. The IC50 in series [1] stood at 345 nM. Moreover, the inhibition at 0.2 µM in [9] and in series [10] was 66% in each case. Besides, in series [11], the AUC(0-inf) came to 70700 ng·h/mL. Moreover, the Activity in [12] was 11.7%; in series [13], 16.5%; in series [15], 13.4%; in series [16] it was 13.9%; in [18], 36.7%; in series [19], 13.9%. The compound further displayed a Cmax in series [14] of 3290 ng/mL. The CL in [17] stood at 12 mL/min/kg.
In [20], `CC(=O)O[C@H]1CC[C@@]2(C)C(=CC[C@@H]3[C@@H]2CC[C@]2(C)C(c4cccnc4)=CC[C@@H]32)C1` [ABIRATERONE ACETATE] gave a CL of 187 mL/min/kg. The Activity in series [12] amounted to 44%; in series [13] it was 92.5%; in series [15] it was 35.6%; in series [16], 43.5%; in series [19], 43.3%. The “relative plasma testosterone level” value in series [18] turned out to be 476%.
